Results: ChEMBL document CHEMBL1154113, “Synthesis, cannabinoid receptor affinity, molecular modeling studies and in vivo pharmacological evaluation of new substituted 1-aryl-5-(1H-pyrrol-1-yl)-1H-pyrazole-3-carboxamides. 2. Effect of the 3-carboxamide substituent on the affinity and selectivity profile” (Bioorg Med Chem, 2009)
Activity calls are given as the source filed them. No cut-off for these calls is given here.

How the values were obtained:
Cannabinoid receptor 1 = Cannabinoid receptor 1 (Homo sapiens, UniProt P21554); assay: biochemical; type: cell-based, HEK293
Cannabinoid receptor 1, sequence (P21554 whole entry): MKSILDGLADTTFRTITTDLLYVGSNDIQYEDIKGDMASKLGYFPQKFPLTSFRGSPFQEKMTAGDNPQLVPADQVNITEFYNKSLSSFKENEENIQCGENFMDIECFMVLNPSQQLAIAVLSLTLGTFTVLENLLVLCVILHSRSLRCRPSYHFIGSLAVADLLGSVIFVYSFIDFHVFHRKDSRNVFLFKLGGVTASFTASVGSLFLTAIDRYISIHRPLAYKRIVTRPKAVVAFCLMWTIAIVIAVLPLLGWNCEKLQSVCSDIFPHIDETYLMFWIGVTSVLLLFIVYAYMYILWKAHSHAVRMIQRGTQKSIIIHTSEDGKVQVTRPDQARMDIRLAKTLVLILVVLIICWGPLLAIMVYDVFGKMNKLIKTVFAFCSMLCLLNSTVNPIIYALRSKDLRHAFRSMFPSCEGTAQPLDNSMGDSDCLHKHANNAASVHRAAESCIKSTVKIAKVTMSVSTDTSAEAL

Cannabinoid receptor 2 = Cannabinoid receptor 2 (Homo sapiens, UniProt P34972); assay: Displacement of [3H]CP-55940 from human recombinant CB2 receptor expressed in HEK cells; type: cell-based, HEK293
Cannabinoid receptor 2, sequence (P34972 whole entry): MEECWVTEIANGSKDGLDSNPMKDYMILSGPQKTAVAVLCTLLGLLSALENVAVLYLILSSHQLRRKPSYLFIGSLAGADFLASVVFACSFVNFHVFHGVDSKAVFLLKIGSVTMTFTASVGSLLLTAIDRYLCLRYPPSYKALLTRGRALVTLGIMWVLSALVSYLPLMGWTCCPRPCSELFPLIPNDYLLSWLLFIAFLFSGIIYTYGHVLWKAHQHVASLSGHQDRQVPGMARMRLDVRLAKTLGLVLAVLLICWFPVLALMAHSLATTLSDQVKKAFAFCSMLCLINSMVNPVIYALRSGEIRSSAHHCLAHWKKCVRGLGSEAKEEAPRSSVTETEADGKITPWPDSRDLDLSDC

Homo sapiens = species: Homo sapiens; assay: Selectivity index, ratio of Ki for human recombinant CB2 receptor to Ki for human recombinant CB1 receptor
Rattus norvegicus [1] = assay: Reduction in cumulative food intake in Wistar rat at 1 mg/kg, ip measured 360 mins after lights off; type: functional
Summary of the method: (§1)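 Adult male Wistar rats, about 400 g, housed singly under an inverted 12:12 h cycle, with free access to chow and water. Groups of n = 6–8 were matched on body weight and intake and given 0, 0.1, 1 or 10 mg/kg ip, suspended in saline with a few drops of Tween 80, 30 min before lights off. Food and water were weighed at 60–360 and 1440 min. Newman–Keuls test against vehicle.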

Rattus norvegicus [2] = assay: Reduction in cumulative food intake in Wistar rat at 10 mg/kg, ip measured 360 mins after lights off; type: functional; conditions: 6 h, route intraperitoneal
Summary of the method: as §1

Rattus norvegicus [3] = assay: Reduction in food intake in Wistar rat at 1 mg/kg, ip after 1440 mins; type: functional, organism-based; set-up: dose 1 mg/kg
Summary of the method: as §1

Rattus norvegicus [4] = assay: Reduction in food intake in Wistar rat at 10 mg/kg, ip after 1440 mins; type: functional, organism-based; set-up: dose 10 mg/kg
Summary of the method: as §1

Rattus norvegicus [5] = assay: Reduction in cumulative water intake in Wistar rat at 0.1 to 10 mg/kg, ip measured 360 mins after lights off; type: functional, organism-based
Summary of the method: as §1

Rattus norvegicus [6] = assay: Reduction in cumulative water intake in Wistar rat at 0.1 to 10 mg/kg, ip after 1440 mins; type: functional, organism-based
Summary of the method: as §1

Rattus norvegicus [7] = assay: Reduction in cumulative food intake in Wistar rat at 10 mg/kg, ip measured 60 mins after lights off relative to control; type: functional; conditions: 1 h, route intraperitoneal
Summary of the method: as §1

Row | SMILES | Ki (Cannabinoid receptor 1) | Ki (Cannabinoid receptor 2) | Ratio Ki (Homo sapiens) | further results
1 | Cc1c(C(=O)NCCc2ccc(Cl)cc2Cl)nn(-c2ccc(F)cc2F)c1-n1c(C)ccc1C | 41 nM | 721 nM | 17.6 | –
2 | Cc1c(C(=O)NC(C)c2ccccc2)nn(-c2ccc(Cl)c(Cl)c2)c1-n1c(C)ccc1C (stereo not drawn) | 80 nM | 5.7 nM | 0.071 | –
3 | COc1ccc(CCNC(=O)c2nn(-c3ccc(F)cc3F)c(-n3c(C)ccc3C)c2C)cc1Cl | 99 nM | > 3940 nM | > 39.8 | –
4 | Cc1c(C(=O)Nc2ccc(Cl)cc2)nn(-c2ccc(Cl)cc2Cl)c1-n1c(C)ccc1C | 96 nM | > 3940 nM | > 41 | –
5 | Cc1c(C(=O)NCCc2ccc(Cl)c(Cl)c2)nn(-c2ccc(Cl)cc2Cl)c1-n1c(C)ccc1C | 117 nM | > 3940 nM | > 33.4 | –
6 | Cc1c(C(=O)NCc2ccc(Cl)cc2)nn(-c2ccc(F)cc2F)c1-n1c(C)ccc1C | 56 nM | > 3940 nM | > 70.4 | –
7 | Cc1c(C(=O)NC2CCCCCC2)nn(-c2ccc(Cl)c(Cl)c2)c1-n1cccc1 | 5.6 nM | 1.3 nM | 0.23 | –
8 | COc1cc(CNC(=O)c2nn(-c3ccc(Cl)cc3Cl)c(-n3cccc3)c2C)c(Br)c(OC)c1OC | 227 nM | 609 nM | 2.68 | –
9 | Cc1c(C(=O)NCc2ccc(Cl)cc2)nn(-c2ccc(F)cc2F)c1-n1cccc1 | 340 nM | 3400 nM | 10 | –
10 | Cc1c(C(=O)NC2CCCC2)nn(-c2ccc(Cl)cc2Cl)c1-n1c(C)ccc1C | 150 nM | 310 nM | 2.07 | –
11 | COc1cc(CNC(=O)c2nn(-c3ccc(F)cc3F)c(-n3c(C)ccc3C)c2C)c(Br)c(OC)c1OC | 165 nM | 373 nM | 2.26 | –
12 | Cc1c(C(=O)NCCc2ccc(Cl)cc2)nn(-c2ccc(F)cc2F)c1-n1cccc1 | 80 nM | > 3940 nM | > 49.2 | –
13 | Cc1c(C(=O)NC2CCCC2)nn(-c2ccc(Cl)cc2Cl)c1-n1cccc1 | 84 nM | 170 nM | 2.02 | –
14 | COc1ccc(CCNC(=O)c2nn(-c3ccc(F)cc3F)c(-n3cccc3)c2C)cc1Cl | 948 nM | 1940 nM | 2.05 | –
15 | Cc1c(C(=O)Nc2ccc(Cl)cc2)nn(-c2ccc(Cl)cc2Cl)c1-n1cccc1 | 120 nM | 80 nM | 0.67 | –
16 | Cc1c(C(=O)NC2CCCC2)nn(-c2ccc(F)cc2F)c1-n1c(C)ccc1C | 840 nM | 900 nM | 1.07 | –
17 | Cc1c(C(=O)NC23CC4CC(CC(C4)C2)C3)nn(-c2ccc(Cl)c(Cl)c2)c1-n1c(C)ccc1C | 5.6 nM | 12 nM | 2.14 | –
18 | Cc1c(C(=O)NCCc2ccc(Cl)cc2)nn(-c2ccc(Cl)cc2Cl)c1-n1c(C)ccc1C | 30 nM | > 3940 nM | > 131 | –
19 | Cc1c(C(=O)N[C@@H](C)C2CCCCC2)nn(-c2ccc(Cl)c(Cl)c2)c1-n1cccc1 | 3.4 nM | 2.4 nM | 0.71 | –
20 | Cc1c(C(=O)NC2CCCCCC2)nn(-c2ccc(F)cc2F)c1-n1c(C)ccc1C | 56 nM | 110 nM | 1.96 | –
21 | COc1ccc(CCNC(=O)c2nn(-c3ccc(Cl)cc3Cl)c(-n3cccc3)c2C)cc1Cl | 368 nM | 2890 nM | 7.84 | –
22 | Cc1c(C(=O)NCCc2ccc(Cl)c(Cl)c2)nn(-c2ccc(F)cc2F)c1-n1c(C)ccc1C | 54 nM | > 3940 nM | > 73 | –
23 | Cc1c(C(=O)NCc2ccc(Cl)cc2)nn(-c2ccc(Cl)c(Cl)c2)c1-n1cccc1 | 70 nM | 100 nM | 1.43 | –
24 | Cc1c(C(=O)NCCc2ccc(Cl)cc2Cl)nn(-c2ccc(Cl)cc2Cl)c1-n1cccc1 | 218 nM | > 3940 nM | > 18.1 | –
25 | Cc1c(C(=O)NCCc2ccc(Cl)cc2)nn(-c2ccc(Cl)cc2Cl)c1-n1cccc1 | 70 nM | > 3940 nM | > 56.2 | –
26 | Cc1c(C(=O)NC2CCCCCC2)nn(-c2ccc(Cl)cc2Cl)c1-n1cccc1 | 20 nM | 20 nM | 1 | –
27 | Cc1c(C(=O)NC2CCCC2)nn(-c2ccc(Cl)c(Cl)c2)c1-n1cccc1 | 50 nM | 12 nM | 0.24 | –

Row | SMILES | Ki (Cannabinoid receptor 1) | Ki (Cannabinoid receptor 2) | Ratio Ki (Homo sapiens) | further results
28 | Cc1c(C(=O)Nc2ccc(Cl)cc2)nn(-c2ccc(Cl)c(Cl)c2)c1-n1c(C)ccc1C | > 2820 nM | > 3940 nM | – | –
29 | Cc1c(C(=O)NCc2ccc(Cl)cc2)nn(-c2ccc(Cl)cc2Cl)c1-n1cccc1 | 140 nM | 940 nM | 6.71 | –
30 | Cc1c(C(=O)NCCc2ccc(Cl)cc2)nn(-c2ccc(Cl)c(Cl)c2)c1-n1c(C)ccc1C | 390 nM | > 3940 nM | > 10.1 | –
31 | Cc1c(C(=O)Nc2ccc(Cl)cc2)nn(-c2ccc(F)cc2F)c1-n1cccc1 | 2100 nM | > 3940 nM | 3.76 | –
32 | Cc1c(C(=O)NC2CCCCCC2)nn(-c2ccc(Cl)c(Cl)c2)c1-n1c(C)ccc1C | 12 nM | 4.2 nM | 0.35 | –
33 | Cc1c(C(=O)NCCc2ccc(Cl)cc2Cl)nn(-c2ccc(Cl)cc2Cl)c1-n1c(C)ccc1C | 156 nM | > 3940 nM | > 25.2 | –
34 | Cc1c(C(=O)NC23CC4CC(CC(C4)C2)C3)nn(-c2ccc(Cl)c(Cl)c2)c1-n1cccc1 | 31 nM | 20 nM | 0.65 | –
35 | Cc1c(C(=O)Nc2ccc(Cl)cc2)nn(-c2ccc(Cl)c(Cl)c2)c1-n1cccc1 | 1300 nM | 790 nM | 0.61 | –
36 | Cc1c(C(=O)NCc2ccc(Cl)cc2)nn(-c2ccc(Cl)c(Cl)c2)c1-n1c(C)ccc1C | 100 nM | 790 nM | 7.9 | –
37 | Cc1c(C(=O)NC2CCCCCC2)nn(-c2ccc(Cl)cc2Cl)c1-n1c(C)ccc1C | 56 nM | 80 nM | 1.43 | –
38 | Cc1c(C(=O)NCc2ccc(Cl)cc2)nn(-c2ccc(Cl)cc2Cl)c1-n1c(C)ccc1C | 90 nM | > 3940 nM | > 43.8 | –
39 | Cc1c(C(=O)NCc2ccc(Cl)c(Cl)c2)nn(-c2ccc(Cl)cc2Cl)c1-n1c(C)ccc1C | – | – | 141 | inhibition in vivo at 1 mg/kg (Rattus norvegicus [1]; 6 h, route intraperitoneal): 15%; inhibition in vivo at 10 mg/kg (Rattus norvegicus [2]): 25%; Activity (Rattus norvegicus [3]): Active; Activity (Rattus norvegicus [4]): Active; Activity (Rattus norvegicus [5]): inactive; Activity (Rattus norvegicus [6]): inactive
40 | Cc1c(C(=O)NCCc2ccc(Cl)c(Cl)c2)nn(-c2ccc(Cl)cc2Cl)c1-n1cccc1 | 157 nM | > 3940 nM | > 25.1 | –
41 | COc1cc(CNC(=O)c2nn(-c3ccc(F)cc3F)c(-n3cccc3)c2C)c(Br)c(OC)c1OC | 345 nM | 739 nM | 2.14 | –
42 | COc1ccc(CCNC(=O)c2nn(-c3ccc(Cl)cc3Cl)c(-n3c(C)ccc3C)c2C)cc1Cl | 112 nM | 3480 nM | 31.1 | –
43 | Cc1c(C(=O)N[C@H](C)C2CCCCC2)nn(-c2ccc(Cl)c(Cl)c2)c1-n1cccc1 | 14 nM | 1.6 nM | 0.11 | –
44 | Cc1c(C(=O)NCCc2ccc(Cl)cc2)nn(-c2ccc(F)cc2F)c1-n1c(C)ccc1C | 50 nM | > 3940 nM | > 78.8 | Activity (Rattus norvegicus [1]): Active; inhibition in vivo at 10 mg/kg (Rattus norvegicus [2]): 25%; Activity (Rattus norvegicus [4]): Active; Activity (Rattus norvegicus [5]): inactive; Activity (Rattus norvegicus [6]): inactive; inhibition in vivo at 10 mg/kg (Rattus norvegicus [7]): 40%
45 | Cc1c(C(=O)NC(c2ccccc2)c2ccc(Cl)cc2)nn(-c2ccc(Cl)c(Cl)c2)c1-n1c(C)ccc1C (stereo not drawn) | > 2820 nM | > 3940 nM | – | –
46 | COc1cc(CNC(=O)c2nn(-c3ccc(Cl)cc3Cl)c(-n3c(C)ccc3C)c2C)c(Br)c(OC)c1OC | 144 nM | 553 nM | 3.84 | –
47 | Cc1c(C(=O)NC2CCCCC2)nn(-c2ccc(Cl)c(Cl)c2)c1-n1cccc1 | – | – | 0.3 | –
48 | Cc1c(C(=O)NC2CCCC2)nn(-c2ccc(F)cc2F)c1-n1cccc1 | 2400 nM | 1100 nM | 0.46 | –
49 | Cc1c(C(=O)Nc2ccc(Cl)cc2)nn(-c2ccc(F)cc2F)c1-n1c(C)ccc1C | 560 nM | > 3940 nM | > 7.04 | –
50 | Cc1c(C(=O)NC2CCCCCC2)nn(-c2ccc(F)cc2F)c1-n1cccc1 | 560 nM | 200 nM | 0.36 | –
51 | Cc1c(C(=O)NC2CCCC2)nn(-c2ccc(Cl)c(Cl)c2)c1-n1c(C)ccc1C | 36 nM | 12 nM | 0.33 | –
52 | Cc1c(C(=O)NCCc2ccc(Cl)c(Cl)c2)nn(-c2ccc(F)cc2F)c1-n1cccc1 | 310 nM | 1290 nM | 4.16 | –
53 | Cc1c(C(=O)NCCc2ccc(Cl)cc2)nn(-c2ccc(Cl)c(Cl)c2)c1-n1cccc1 | 240 nM | 1200 nM | 5 | –
54 | Cc1c(C(=O)NCCc2ccc(Cl)cc2Cl)nn(-c2ccc(F)cc2F)c1-n1cccc1 | 380 nM | 667 nM | 1.75 | –
